Results from ChEMBL document CHEMBL4007409, “Design and Synthesis of Novel and Selective Phosphodiesterase 2 (PDE2a) Inhibitors for the Treatment of Memory Disorders” (J Med Chem, 2017).
≈ marks a conversion by molar mass, not a printed value.

Legend:
[1] = Intrinsic clearance in rat liver microsomes at 1 uM measured up to 30 mins in presence of NADPH by HPLC analysis; assay type: ADME, microsome; conditions: read-out: CLH
How it was run: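 Compound at 1 µM final was incubated with human or rat liver microsomes (0.5 mg protein/mL) in Tris buffer at 37 °C, started with NADPH (2 mM). Samples were quenched in cold ACN with indomethacin internal standard at 0, 5, 15 and 30 min (RLM) or 0, 15, 30 and 60 min (HLM) and analysed by HPLC. CLint = first-order degradation rate constant / microsomal protein concentration.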

[2] = Solubility of the compound; assay type: physicochemical
[3] = AUC (infinity) in Sprague-Dawley rat plasma at 1 mg/kg, po administered as single dose by LC-MS/MS analysis; assay type: ADME, organism-based; design: dose 1 mg/kg, time infinity, route oral
How it was run: (§1)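 Non-fasted male SD rats (200-250 g, n=3) received a single oral 1 mg/kg dose in NMP:PEG400:water (5:35:65). Femoral-vein blood was sampled pre-dose and at 0.25–24 h. Plasma was extracted with acetonitrile plus internal standard and analysed by LC-MS/MS over a 0.5–2000 ng/mL calibration range.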

[4] = test system: Cerebrospinal fluid; assay: Drug uptake in Sprague-Dawley rat cerebrospinal fluid at 1 mg/kg, po administered as single dose by LC-MS/MS analysis; assay type: ADME, organism-based; conditions: in vivo, read-out: Drug uptake
How it was run: (§2)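 Male SD rats got a single 1 mg/kg oral dose in NMP:PEG400:water (5:35:65). Total brain, CSF and plasma levels were then measured.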

[5] = test system: Rattus norvegicus; assay: Clearance in Sprague-Dawley rat plasma at 1 mg/kg, iv administered as single dose by LC-MS/MS analysis relative to hepatic blood flow; assay type: ADME, organism-based; conditions: in vivo
[6] = test system: Brain; assay: Drug uptake in Sprague-Dawley rat brain at 1 mg/kg, po administered as single dose by LC-MS/MS analysis; assay type: ADME, organism-based; conditions: in vivo, read-out: Drug uptake; how it was run: as §2
[7] = Elimination half life in Sprague-Dawley rat plasma at 1 mg/kg, iv administered as single dose by LC-MS/MS analysis; assay type: ADME, organism-based; conditions: read-out: beta t1/2 (converted)
How it was run: (§3)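 Male SD rats (200-250 g), not fasted, n=3, given a single 1 mg/kg IV dose in NMP:PEG400:water (5:35:65) via jugular/femoral vein catheters. Blood was taken from pre-dose to 24 h (0.033–24 h). Plasma was protein-precipitated with acetonitrile containing internal standard and quantified by LC-MS/MS against 0.5–2000 ng/mL standards.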

[8] = Volume of distribution at steady state in Sprague-Dawley rat plasma at 1 mg/kg, iv administered as single dose by LC-MS/MS analysis; assay type: ADME, organism-based; conditions: read-out: Vdss; how it was run: as §3
[9] = Cmax in Sprague-Dawley rat plasma at 1 mg/kg, po administered as single dose by LC-MS/MS analysis; assay type: ADME, organism-based; design: dose 1 mg/kg, route oral; how it was run: as §1
[10] = Tmax in Sprague-Dawley rat plasma at 1 mg/kg, po administered as single dose by LC-MS/MS analysis; assay type: ADME, organism-based; how it was run: as §1
[11] = test system: Plasma; assay: Drug uptake in Sprague-Dawley rat plasma at 1 mg/kg, po administered as single dose by LC-MS/MS analysis; assay type: ADME, organism-based; conditions: read-out: Cp, in vivo; how it was run: as §2
[12] = Oral bioavailability in Sprague-Dawley rat plasma at 1 mg/kg administered as single dose by LC-MS/MS analysis; assay type: ADME, organism-based; how it was run: as §1
[13] = AUC (0 to infinity) in Sprague-Dawley rat plasma at 1 mg/kg, iv administered as single dose by LC-MS/MS analysis; assay type: ADME, organism-based; design: dose 1 mg/kg, time infinity, route intravenous; how it was run: as §3
[14] = Clearance in Sprague-Dawley rat plasma at 1 mg/kg, iv administered as single dose by LC-MS/MS analysis; assay type: ADME, organism-based; how it was run: as §3

Cc1cc(N2CCCC(C(=O)Nc3ccc4c(c3)CCC4)C2)n2ncnc2n1 (centres undefined)
microsomal CLint at 1 µM [1]: 67.9 µL/min/mg
solubility [2]: 49 µg/mL (≈ 130 µM)

Cc1cc([C@@H]2CN(C(=O)c3cc(C)c(F)c(F)c3)CC(F)(F)C2)n2ncnc2n1
microsomal CLint at 1 µM [1]: 52.2 µL/min/mg

O=C(Nc1ccc2c(c1)CCC2)C1CCCN(c2ccnc3ncnn23)C1 (centres undefined)
microsomal CLint at 1 µM [1]: 76.2 µL/min/mg
solubility [2]: 47 µg/mL (≈ 130 µM)

Cc1cc([C@H]2CN(C(=O)c3ccc(F)c(Br)c3)CC(F)(F)C2)n2ncnc2n1
microsomal CLint at 1 µM [1]: 17.3 µL/min/mg

Cc1cc(C2CCCN(C(=O)c3ccc(F)c(C)c3)C2)n2ncnc2n1 (centres undefined)
microsomal CLint at 1 µM [1]: 33.5 µL/min/mg
solubility [2]: 35 µg/mL (≈ 99 µM)

COc1ccc(C(=O)N2CCCC(c3cc(C)nc4ncnn34)C2)cc1C (centres undefined)
microsomal CLint at 1 µM [1]: 30.2 µL/min/mg
solubility [2]: 36 µg/mL (≈ 98.5 µM)

Cc1cc(N2CCCC(C(=O)Nc3ccc4ccccc4c3)C2)n2ncnc2n1 (centres undefined)
microsomal CLint at 1 µM [1]: 53.4 µL/min/mg
solubility [2]: 13 µg/mL (≈ 33.6 µM)

Cc1cc([C@@H]2CN(C(=O)c3ccc(F)c(Br)c3)CC(F)(F)C2)n2ncnc2n1
AUC(0-inf) [3]: 442 ng·h/mL
concentration [4]: 15 nM
CL [5]: 50%
concentration [6]: 66 nM
half-life [7]: 60.6 min
Vd [8]: 0.98 L/kg
Cmax [9]: 201 ng/mL
Tmax [10]: 40.2 min
concentration [11]: 204 nM
microsomal CLint at 1 µM [1]: 25.7 µL/min/mg
bioavailability [12]: 87%
AUC(0-inf) [13]: 508 ng·h/mL
clearance [14]: 32.8 mL/min/kg

Cc1cc([C@H]2CCCN(C(=O)c3ccc4ccccc4c3)C2)n2ncnc2n1
microsomal CLint at 1 µM [1]: 124 µL/min/mg
solubility [2]: 37 µg/mL (≈ 99.6 µM)

Cc1cc([C@@H]2CN(C(=O)c3ccc(F)c(C4CC4)c3)CC(F)(F)C2)n2ncnc2n1
microsomal CLint at 1 µM [1]: 162 µL/min/mg

O=C(Nc1ccc2c(c1)CCC2)C1CCCN(c2cc(C(F)(F)F)nc3ncnn23)C1 (centres undefined)
microsomal CLint at 1 µM [1]: 94.1 µL/min/mg
solubility [2]: 29 µg/mL (≈ 67.4 µM)

Cc1cc(C2CCCN(C(=O)c3ccc4c(c3)OCC4)C2)n2ncnc2n1 (centres undefined)
microsomal CLint at 1 µM [1]: 21.7 µL/min/mg
solubility [2]: 36 µg/mL (≈ 99.1 µM)

Cc1cc(C2CCCN(C(=O)c3ccc4ncccc4c3)C2)n2ncnc2n1 (centres undefined)
microsomal CLint at 1 µM [1]: 6.3 µL/min/mg
solubility [2]: 47 µg/mL (≈ 126 µM)

Cc1cc(C2CCCN(C(=O)c3ccc4c(c3)CCC4)C2)n2ncnc2n1 (centres undefined)
microsomal CLint at 1 µM [1]: 83.9 µL/min/mg
solubility [2]: 47 µg/mL (≈ 130 µM)

Cc1cc([C@@H]2CCCN(C(=O)c3ccc4ccccc4c3)C2)n2ncnc2n1
microsomal CLint at 1 µM [1]: 41.4 µL/min/mg
solubility [2]: 37 µg/mL (≈ 99.6 µM)

COc1cc(Cl)ccc1NC(=O)C1CCCN(c2cc(C)nc3ncnn23)C1 (centres undefined)
microsomal CLint at 1 µM [1]: 78.9 µL/min/mg
solubility [2]: 45 µg/mL (≈ 112 µM)

Cc1cc(C2CCCN(C(=O)c3ccc4ccccc4c3)C2)n2ncnc2n1 (racemic)
microsomal CLint at 1 µM [1]: 85.6 µL/min/mg
solubility [2]: 37 µg/mL (≈ 99.6 µM)

COc1ccc(C(=O)N2CC(c3cc(C)nc4ncnn34)CC(F)(F)C2)cc1C (racemic)
microsomal CLint at 1 µM [1]: 67.7 µL/min/mg

Cc1cc(C2CN(C(=O)c3ccc4ccccc4c3)CC(F)(F)C2)n2ncnc2n1 (racemic)
microsomal CLint at 1 µM [1]: 78.8 µL/min/mg
